From PubChem BioAssay
Active and inactive are the calls of the source.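 The calls were made as follows, unless noted: active = viability at or below 10% of carrier control in both of two separate runs; inconclusive = viability at or below 10% in only one of the two runs; inactive = the rest.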

Columns and labels:
[1] = reducers of endogenous Her2 protein level, primary screen, SKBR3 breast tumor cells, AlphaScreen, ATP viability (AID 461;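 active = Her2 level under about 52% in both replicate screens, with viability over 70% of control, limit read from the data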;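 as to Her2 level: lower value means less Her2 protein in the cells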;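 as to viability: percent of carrier control wells set as 100% viability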); conditions: 18-24 h, measured here: SKBR3 viability, ATP luminescence, at 10 µM
[2] = target: Receptor tyrosine-protein kinase erbB-2 (Homo sapiens) (UniProt P04626); experiment: as above; conditions: 18-24 h, at 10 µM, stronger effect = lower value
[3] = SK-BR-3 cell growth inhibitors, pilot screen, 24 h, human (AID 572); conditions: SK-BR-3 viability, CellTiter-Glo luminescence, at 10 µM, stronger effect = lower value;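 also: compound exposure lasted between 18 and 24 h rather than exactly 24 h; 100% = carrier-treated control wells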
[4] = HUVEC growth inhibition – cell-based, human, primary screen (AID 575;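 active = viability at or below 30% in both replicate assays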;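 also: 100% = median of untreated cell wells with 0.1% DMSO on each plate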); conditions: HUVEC proliferation, CellTiter-Glo luminescence, 72 h; at 10 µM; stronger effect = lower value
Summary of the method: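 material = primary HUVEC, no more than 12 passages | input = 1250 cells per well | controls = vehicle and MePR control wells | measured by = CTG luminescence | times = 72 h compound incubation | format = collagen-coated 384-well format | read-out = % viability vs DMSO wells | doses = single 10 µM dose, 0.1% DMSO, from 5x medium stock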

[5] = growth inhibitors of H69AR lung tumor, primary screen, human, duplicate replicates (AID 580;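 active = viability at or under a set limit in both replicates, limit being median viability minus 3 SD, cut at about 48% in these data, passing the limit was not always enough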;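 also: 100% = mean luminescence of untreated wells and 0% = no signal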); conditions: H69AR lung tumor cells viability, ATP luminescence, 72 h; at 10 µM; stronger effect = lower value
[6] = reversal of MRP1-mediated doxorubicin resistance, pilot screen, H69AR cells, doxorubicin co-treatment (AID 601;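 active = viability loss from added drug above about 55%, and viability with drug at most 40%, in both replicates, limit read from the data, passing the limit was not always enough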); conditions: CellTiter-Glo, 72 h, at 10 µM; for differential viability (reversal): stronger effect = higher value
[7] = 384-well plate pilot, post-Golgi transport modulator project, inhibition of yeast transport mutant growth (AID 636; in the data active = inhibition above about 31%); conditions: absorbance 615 nm, about 18 h, stronger effect = higher value
[8] = growth suppression of yeast trafficking mutant, preliminary HTS, modulators of trafficking downstream of Golgi apparatus project, 1536-format plate, OD 615 nm (AID 637; in the data active = inhibition above about 30%); conditions: yeast transport mutant growth, absorbance 615 nm, 18 h; stronger effect = higher value
[9] = H69AR cells + 2 uM doxorubicin, measured here: viability with 2 uM doxorubicin, stronger effect = lower value
[10] = H69AR cells, compound alone cytotoxicity

Sequence of Receptor tyrosine-protein kinase erbB-2 (Homo sapiens) (P04626 whole entry, looked up): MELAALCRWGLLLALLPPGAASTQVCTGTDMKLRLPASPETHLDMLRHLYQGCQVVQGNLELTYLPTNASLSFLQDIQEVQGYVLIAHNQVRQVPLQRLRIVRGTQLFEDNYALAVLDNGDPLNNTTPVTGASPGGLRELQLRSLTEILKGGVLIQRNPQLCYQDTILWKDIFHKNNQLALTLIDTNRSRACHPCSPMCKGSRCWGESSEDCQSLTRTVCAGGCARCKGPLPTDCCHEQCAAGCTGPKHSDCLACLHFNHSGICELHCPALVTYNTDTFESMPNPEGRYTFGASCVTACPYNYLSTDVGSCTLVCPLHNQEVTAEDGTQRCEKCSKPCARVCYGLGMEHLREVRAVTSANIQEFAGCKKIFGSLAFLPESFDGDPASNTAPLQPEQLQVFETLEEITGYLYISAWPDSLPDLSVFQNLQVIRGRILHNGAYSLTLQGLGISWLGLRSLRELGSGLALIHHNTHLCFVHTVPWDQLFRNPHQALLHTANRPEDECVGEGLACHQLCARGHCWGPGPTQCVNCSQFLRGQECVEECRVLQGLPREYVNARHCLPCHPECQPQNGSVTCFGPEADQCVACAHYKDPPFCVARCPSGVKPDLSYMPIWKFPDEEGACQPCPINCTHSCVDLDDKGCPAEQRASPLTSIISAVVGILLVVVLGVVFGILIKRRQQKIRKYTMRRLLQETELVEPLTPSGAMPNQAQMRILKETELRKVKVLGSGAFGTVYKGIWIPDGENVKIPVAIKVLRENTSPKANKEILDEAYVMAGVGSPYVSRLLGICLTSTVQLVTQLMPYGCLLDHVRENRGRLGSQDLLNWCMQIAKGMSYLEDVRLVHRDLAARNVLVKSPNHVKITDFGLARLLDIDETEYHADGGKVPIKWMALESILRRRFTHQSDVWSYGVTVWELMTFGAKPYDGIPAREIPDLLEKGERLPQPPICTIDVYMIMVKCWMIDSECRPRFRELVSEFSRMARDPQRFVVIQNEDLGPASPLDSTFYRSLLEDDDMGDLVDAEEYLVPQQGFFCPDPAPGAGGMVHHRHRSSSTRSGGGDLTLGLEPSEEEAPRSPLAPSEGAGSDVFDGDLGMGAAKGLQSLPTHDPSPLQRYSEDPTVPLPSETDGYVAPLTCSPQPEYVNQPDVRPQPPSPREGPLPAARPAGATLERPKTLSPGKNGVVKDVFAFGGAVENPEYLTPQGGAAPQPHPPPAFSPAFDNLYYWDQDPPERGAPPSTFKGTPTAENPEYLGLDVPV

Structure (SMILES)	viability [1] [%]	Her2 level [2]	viability [3]	viability [4]	viability [5]	differential viability (reversal) ([6]; H69AR cells + 2 uM doxorubicin)	viability [6, 9] [%]	viability [6, 10] [%]	inhibition [7]	inhibition [8]
Cn1c(=O)c2c(nc(CN3CCOCC3)n2CC(O)CO)n(C)c1=O (stereo not given)	111	107% (inactive)	111% (inactive)	104% (inactive)	86.2% (inactive)	-4.93% (inactive)	91.1	86.2	-3.9% (inactive)	2.46% (inactive)
CC(C)COc1nc2ccccc2nc1C(C#N)C(=O)NC1CCCCC1 (stereo not given)	99	105% (inactive)	99% (inactive)	80% (inactive)	84.9% (inactive)	-20.3% (inactive)	105	84.9	-4.67% (inactive)	31% (active)
Cc1ccc(C)c(N2CCN(C(=O)c3ccc(CS(=O)(=O)c4ccccc4C)o3)CC2)c1	82	66.5% (inactive)	82% (inactive)	50.8% (inactive)	11.8% (active)	-39.1% (inactive)	50.9	11.8	-3.16% (inactive)	1.27% (inactive)
CC(C)(C)Nc1nc(NC(C)(C)C)nc(-n2ccnc2)n1	122	80% (inactive)	122% (inactive)	69% (inactive)	88.6% (inactive)	1.06% (inactive)	87.6	88.6	-0.26% (inactive)	10.8% (inactive)
Cc1cc(C)c2c(C)nn(C3CCCCC3)c2n1	81.5	114% (inactive)	81.5% (inactive)	80.8% (inactive)	95.5% (inactive)	12.3% (inactive)	83.2	95.5	6.62% (inactive)	14.1% (inactive)
O=C(CSc1nnc(-c2ccccc2)c(-c2ccccc2)n1)N1CCOCC1	97	93% (inactive)	97% (inactive)	101% (inactive)	85.3% (inactive)	12.8% (inactive)	72.5	85.3	0% (inactive)	-5.48% (inactive)
Cc1ccc2nsnc2c1S(=O)(=O)N(Cc1cc2cccc(C)c2[nH]c1=O)CC1CCCO1 (stereo not given)	81.5	89% (inactive)	81.5% (inactive)	82.3% (inactive)	21.4% (active)	0% (inactive)	21.4	21.4	-5.6% (inactive)	-0.66% (inactive)
Cc1ccc(Cl)cc1NC(=O)CSc1nnc(C)n1-c1ccccc1	90	79% (inactive)	90% (inactive)	91% (inactive)	86.6% (inactive)	6.06% (inactive)	80.6	86.6	-2.63% (inactive)	0.65% (inactive)
FC(F)(F)c1cccc(N2CCN(Cc3cccnc3)CC2)c1	90.5	99.5% (inactive)	90.5% (inactive)	101% (inactive)	110% (inactive)	25.3% (inactive)	84.9	110	-0.4% (inactive)	-1.61% (inactive)
Cn1c(SCC(=O)N2CCOCC2)nnc1-c1cnccn1	109	116% (inactive)	109% (inactive)	101% (inactive)	109% (inactive)	10.4% (inactive)	98.7	109	-4.34% (inactive)	-9.17% (inactive)
COc1ccc(C)cc1S(=O)(=O)Nc1cccnc1	90.5	84.5% (inactive)	90.5% (inactive)	91.2% (inactive)	88.4% (inactive)	1.54% (inactive)	86.9	88.4	-4.19% (inactive)	0.16% (inactive)
CC(C(=O)Nc1ccccc1-c1ccccc1)N1CCOCC1 (stereo not given)	108	97.5% (inactive)	108% (inactive)	104% (inactive)	96.1% (inactive)	-1.07% (inactive)	97.1	96.1	-10.6% (inactive)	-4.13% (inactive)
Cc1cccc(N2CCN(C(=O)Cn3ccc4ccccc4c3=O)CC2)c1C	90.5	81% (inactive)	90.5% (inactive)	94.1% (inactive)	95% (inactive)	-1.24% (inactive)	96.2	95	-4.34% (inactive)	-2.91% (inactive)
O=C(OCc1cc2ccccc2[nH]c1=O)c1ccco1	106	114% (inactive)	106% (inactive)	95.9% (inactive)	100% (inactive)	6.74% (inactive)	93.3	100	-1.43% (inactive)	-6.67% (inactive)
COc1ccc(-c2cc(C(=O)N3CCN(Cc4ccccc4)CC3)no2)cc1OC	99	64.5% (inactive)	99% (inactive)	81.5% (inactive)	98.5% (inactive)	20.8% (inactive)	77.8	98.5	-5.68% (inactive)	9% (inactive)
